The values below come from ChEMBL document CHEMBL1139044, “Design and synthesis of furoxan-based nitric oxide-releasing glucocorticoid derivatives with potent anti-inflammatory activity and improved safety” (2007).

Each structure is given as a SMILES string. The source made the active and inactive calls. The rule behind the calls is not given here.

In test [1] the test system is Mus musculus. The test can be described thus: Antiinflammatory activity in mouse assessed as inhibition of xylene induced ear edema. In kind it is functional, organism-based.
Test [2] has as its system Rattus norvegicus. The test can be described thus: Anti-acute-inflammatory activity in rat assessed as carrageenan induced paw edema volume at 21.7 mg/kg after 1 hr. In kind it is functional. In short, it runs like this: (§1)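 Rats, n = 8 per group, with CMC-Na as the vehicle control. Paw swelling was induced with carrageenan, and edema volume (ml) was recorded hourly from 1 to 6 h. Significance was tested against the CMC-Na group.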
(The carrageenan paw model is a standard test of acute inflammation.)

Test [3] deals with Rattus norvegicus. Kind of test: Anti-acute-inflammatory activity in rat assessed as carrageenan induced paw edema volume at 21.7 mg/kg after 2 hrs. The class given is functional. In a few lines: as §1
In test [4] the test system is Rattus norvegicus. Kind of test: Anti-acute-inflammatory activity in rat assessed as carrageenan induced paw edema volume at 21.7 mg/kg after 3 hrs. The class given is functional. In short, it runs like this:
as §1

Test [5] has as its system Rattus norvegicus. The test can be described thus: Anti-acute-inflammatory activity in rat assessed as carrageenan induced paw edema volume at 21.7 mg/kg after 4 hrs. The class given is functional. In a few lines: as §1
Test [6] concerns Rattus norvegicus. Kind of test: Anti-acute-inflammatory activity in rat assessed as carrageenan induced paw edema volume at 21.7 mg/kg after 5 hrs. The class given is functional. In a few lines:
as §1

Test [7] concerns Rattus norvegicus. The test can be described thus: Anti-acute-inflammatory activity in rat assessed as carrageenan induced paw edema volume at 21.7 mg/kg after 6 hrs. The class given is functional. In a few lines: as §1
Test [8] has as its system Osteoblast. The test can be described thus: Effect on alkaline phosphatase activity per 100 ml in SD mouse osteoblasts at 10 umol/L after 48 hrs […]. The class given is functional.
In test [9] the test system is Osteoclast. Kind of test: Inhibition of survival rate of SD mouse osteoclasts at 10 umol/L after 48 hrs by TRAP assay. The class given is functional, cell-based.
Test [10] has as its system Osteoclast. Kind of test: Increase in survival rate of SD mouse osteoclasts at 10 pmol/L to 100 nmol/L after 48 hrs by TRAP assay. In kind it is functional, cell-based.
Test [11] has as its system Osteoblast. Kind of test: Effect on alkaline phosphatase activity per 100 ml in SD mouse osteoblasts at 1 nmol/L after 48 hrs […]. In kind it is functional.
Test [12] deals with Osteoblast. Kind of test: Effect on alkaline phosphatase activity per 100 ml in SD mouse osteoblasts at 1 pmol/L after 48 hrs […]. In kind it is functional. On the technique in general: Formazan colour is commonly taken as a measure of viable cells.
The subject of test [13] is Osteoclast. Kind of test: Inhibition of survival rate of SD mouse osteoclasts at 100 nmol/L to 10 umol/L after 48 hrs by TRAP assay. The class given is functional, cell-based.
In test [14] the test system is Rattus norvegicus. Kind of test: Antihypertension activity in SD rat assessed as heart rate at 43.4 mg/kg for 3 weeks.
The subject of test [15] is Rattus norvegicus. The test can be described thus: Nitric oxide level in SD rat serum at 43.4 mg/kg for 3 weeks by nitrate reductase assay.
Test [16] concerns Rattus norvegicus. The test can be described thus: Antihypertension activity in SD rat assessed as systolic arterial pressure at 43.4 mg/kg for 3 weeks.
The subject of test [17] is Rattus norvegicus. Kind of test: Antihypertension activity in SD rat assessed as diastolic arterial pressure at 43.4 mg/kg for 3 weeks.
Test [18] relates to Osteoblast. Kind of test: Effect on alkaline phosphatase activity per 100 ml in SD mouse osteoblasts at 0.1 pmol/L after 48 hrs […].
The subject of test [19] is Rattus norvegicus. Kind of test: Anti-acute-inflammatory activity in rat assessed as carrageenan induced paw edema volume at 23.2 mg/kg after 1 hr. In kind it is functional. In short, it runs like this: as §1
The subject of test [20] is Rattus norvegicus. The test can be described thus: Anti-acute-inflammatory activity in rat assessed as carrageenan induced paw edema volume at 23.2 mg/kg after 2 hrs. The class given is functional. In a few lines:
as §1

For test [21], the system named is Rattus norvegicus. The test can be described thus: Anti-acute-inflammatory activity in rat assessed as carrageenan induced paw edema volume at 23.2 mg/kg after 3 hrs. The class given is functional. In a few lines: as §1
In test [22] the test system is Rattus norvegicus. The test can be described thus: Anti-acute-inflammatory activity in rat assessed as carrageenan induced paw edema volume at 23.2 mg/kg after 4 hrs. The class given is functional. In short, it runs like this: as §1
Test [23] has as its system Rattus norvegicus. Kind of test: Anti-acute-inflammatory activity in rat assessed as carrageenan induced paw edema volume at 23.2 mg/kg after 5 hrs. In kind it is functional. In a few lines: as §1
For test [24], the system named is Rattus norvegicus. The test can be described thus: Anti-acute-inflammatory activity in rat assessed as carrageenan induced paw edema volume at 23.2 mg/kg after 6 hrs. The class given is functional. In short, it runs like this:
as §1

Test [25] has as its system Rattus norvegicus. The test can be described thus: Anti-acute-inflammatory activity in rat assessed as carrageenan induced paw edema volume at 46.4 mg/kg after 1 hr. In kind it is functional. In short, it runs like this:
as §1

Test [26] has as its system Rattus norvegicus. Kind of test: Anti-acute-inflammatory activity in rat assessed as carrageenan induced paw edema volume at 46.4 mg/kg after 2 hrs. The class given is functional. In short, it runs like this: as §1
The test system of test [27] is Rattus norvegicus. Kind of test: Anti-acute-inflammatory activity in rat assessed as carrageenan induced paw edema volume at 46.4 mg/kg after 3 hrs. In kind it is functional. In a few lines:
as §1

The test system of test [28] is Rattus norvegicus. Kind of test: Anti-acute-inflammatory activity in rat assessed as carrageenan induced paw edema volume at 46.4 mg/kg after 4 hrs. In kind it is functional. In a few lines:
as §1

Test [29] has as its system Rattus norvegicus. The test can be described thus: Anti-acute-inflammatory activity in rat assessed as carrageenan induced paw edema volume at 46.4 mg/kg after 5 hrs. In kind it is functional. In a few lines:
as §1

Test [30] has as its system Rattus norvegicus. Kind of test: Anti-acute-inflammatory activity in rat assessed as carrageenan induced paw edema volume at 46.4 mg/kg after 6 hrs. The class given is functional. In a few lines:
as §1

Test [31] has as its system Rattus norvegicus. The test can be described thus: Anti-acute-inflammatory activity in rat assessed as carrageenan induced paw edema volume at 92.9 mg/kg after 1 hr. The class given is functional. In a few lines:
as §1

For test [32], the system named is Rattus norvegicus. Kind of test: Anti-acute-inflammatory activity in rat assessed as carrageenan induced paw edema volume at 92.9 mg/kg after 2 hrs. In kind it is functional. In a few lines: as §1
Test [33] concerns Rattus norvegicus. Kind of test: Anti-acute-inflammatory activity in rat assessed as carrageenan induced paw edema volume at 92.9 mg/kg after 3 hrs. In kind it is functional. In short, it runs like this:
as §1

In test [34] the test system is Rattus norvegicus. The test can be described thus: Anti-acute-inflammatory activity in rat assessed as carrageenan induced paw edema volume at 92.9 mg/kg after 4 hrs. In kind it is functional. In a few lines:
as §1

In test [35] the test system is Rattus norvegicus. The test can be described thus: Anti-acute-inflammatory activity in rat assessed as carrageenan induced paw edema volume at 92.9 mg/kg after 5 hrs. In kind it is functional. In a few lines: as §1
The test system of test [36] is Rattus norvegicus. The test can be described thus: Anti-acute-inflammatory activity in rat assessed as carrageenan induced paw edema volume at 92.9 mg/kg after 6 hrs. In kind it is functional. In short, it runs like this:
as §1

Test [37] is filed under the species Rattus norvegicus. The test can be described thus: Anti-subacute-inflammatory activity in rat assessed as inhibition cotton pellet induced granuloma formation. In kind it is functional, organism-based.
Test [38] is filed under the species Rattus norvegicus. Kind of test: Antiinflammatory activity in rat assessed as inhibition of Freund's adjuvant induced arthritis. The class given is functional, organism-based.
Test [39] relates to Mus musculus. Kind of test: Antihypertension activity in SD mouse assessed as systolic arterial pressure at 92.9 mg/kg for 3 weeks. The class given is functional, Artery. In a few lines:
(§2)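 Animals were assigned to groups (n = 10) and dosed for 3 weeks, with CMC-Na as the vehicle group. Systolic pressure, diastolic pressure and heart rate were recorded 1 h after the last dose using a multi-channel tail-artery blood pressure system.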

Test [40] relates to Mus musculus. Kind of test: Antihypertension activity in SD mouse assessed as diastolic arterial pressure at 92.9 mg/kg for 3 weeks. The class given is functional, Artery. In a few lines:
as §2

Test [41] concerns Mus musculus. Kind of test: Antihypertension activity in SD mouse assessed as heart rate at 92.9 mg/kg for 3 weeks. The class given is functional. In a few lines:
as §2

Test [42] concerns Mus musculus. Kind of test: Nitric oxide level in SD mouse serum at 92.9 mg/kg for 3 weeks by nitrate reductase assay. In kind it is functional. In a few lines: (§3)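 Animals were dosed for 3 weeks (n = 10) with a CMC-Na vehicle group. After the blood pressure readings, […] was drawn from the femoral artery and serum NO (µmol/L) was determined by nitrate reductase assay.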

Test [43] deals with Mus musculus. The test can be described thus: Antihypertension activity in SD mouse assessed as systolic arterial pressure at 31 mg/kg for 3 weeks. In kind it is functional, Artery. In short, it runs like this: as §2
Test [44] concerns Mus musculus. The test can be described thus: Antihypertension activity in SD mouse assessed as diastolic arterial pressure at 31 mg/kg for 3 weeks. The class given is functional, Artery. In short, it runs like this:
as §2

For test [45], the system named is Mus musculus. Kind of test: Antihypertension activity in SD mouse assessed as heart rate at 31 mg/kg for 3 weeks. In kind it is functional. In a few lines: as §2
Test [46] relates to Mus musculus. The test can be described thus: Nitric oxide level in SD mouse serum at 31 mg/kg for 3 weeks by nitrate reductase assay. In kind it is functional. In a few lines: as §3

Turning to `CC(CCOc1no[n+]([O-])c1S(=O)(=O)c1ccccc1)OC(=O)CCC(=O)OCC(=O)[C@@]1(O)CC[C@H]2[C@@H]3CCC4=CC(=O)CC[C@]4(C)[C@H]3[C@@H](O)C[C@@]21C` (some centres not stated), in [1], the result was Active.
On to `C[C@]12CCC(=O)C=C1CC[C@@H]1[C@@H]2[C@@H](O)C[C@@]2(C)[C@H]1CC[C@]2(O)C(=O)COC(=O)CCC(=O)OCCCCOc1no[n+]([O-])c1S(=O)(=O)c1ccccc1`, for which the outcome in [1] was Active.
For `C[C@]12CCC(=O)C=C1CC[C@@H]1[C@@H]2[C@@H](O)C[C@@]2(C)[C@H]1CC[C@]2(O)C(=O)CO` [HYDROCORTISONE], the Activity in test [2] stood at 0.15 mL; in [3], 0.25 mL; in test [4], 0.54 mL; in test [5] it was 0.85 mL; in test [6], 0.98 mL; in test [7], 1.02 mL. In addition, the Activity in [8] worked out at 2.26 U; in [11], 2.66 U; in [12], 2.69 U; in [14], 365.2; in test [15], 28 µmol/L; in [16], 156.7 mmHg. The Activity in test [17] worked out at 109.6 mmHg; in [18] it was 2.07 U. Also, the result in test [9], in test [10] and in [13] was Active.
Take `C[C@]12CCC(=O)C=C1CC[C@@H]1[C@@H]2[C@@H](O)C[C@@]2(C)[C@H]1CC[C@]2(O)C(=O)COC(=O)CCC(=O)OCCOCCOc1no[n+]([O-])c1S(=O)(=O)c1ccccc1`: the outcome in [1] and in test [38] was Active. Further, the Activity in test [19] is 0.1 mL; in test [20] it was 0.39 mL; in test [21], 0.74 mL; in test [22] it was 0.99 mL; in test [23] it was 1.12 mL; in test [24], 1.07 mL. For the same compound, the Activity in [25] was found to be 0.13 mL; in test [26] it was 0.24 mL; in test [27], 0.56 mL; in test [28], 0.94 mL; in test [29], 0.95 mL; in [30], 0.92 mL. The Activity in test [31] stood at 0.12 mL; in test [32], 0.22 mL; in [33], 0.41 mL; in test [34] it was 0.65 mL; in [35], 0.8 mL; in test [36] it was 0.81 mL. Also, the Activity entry in test [37] was “Dose-dependent effect”; in test [8] it was 1.54 U; in test [39] it was 137.8 mmHg; in test [40] it was 86.9 mmHg; in [41], 379.3; in test [42], 40.9 µmol/L. For the same compound, the Activity in [43] came to 144.5 mmHg; in test [44], 97.8 mmHg; in [45] it was 360.3; in test [46], 31 µmol/L; in test [11], 2.97 U; in test [12], 2.24 U. The same compound had an Activity in [18] of 1.89 U.
